# Measurements taken from PMC7531564 (mAbs, 2020).
# Residue numbers refer to the chain shown, from its start.
# T1: human ARG2 (Homo sapiens, UniProt P78540)
# T1 sequence (P78540 23-354): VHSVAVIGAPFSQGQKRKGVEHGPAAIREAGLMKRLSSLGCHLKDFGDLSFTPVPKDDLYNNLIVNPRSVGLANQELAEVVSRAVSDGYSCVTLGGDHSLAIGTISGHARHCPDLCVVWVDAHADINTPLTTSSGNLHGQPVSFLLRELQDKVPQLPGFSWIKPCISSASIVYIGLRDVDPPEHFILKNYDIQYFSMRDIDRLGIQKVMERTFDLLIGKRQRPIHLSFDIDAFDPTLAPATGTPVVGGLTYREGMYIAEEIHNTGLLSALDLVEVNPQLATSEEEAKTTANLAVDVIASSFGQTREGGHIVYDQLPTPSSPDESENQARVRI
# T2: ARG2-C0021158 Fab complex (Homo sapiens, UniProt P78540)
# T2 sequence (P78540 23-354): T1 sequence (P78540 23-354)
# B1: recombinant human Arginase 2 (ARG2) trimer, residues 23-354, C-terminal His6-tag (enzyme, UniProt P78540 23-354, looked up)
# chain: T1 sequence (P78540 23-354)
# B2: C0021177 (antibody, V domains shown)
# VH: EVQLLESGGGLVQPGGSLRLSCAASGFTFRYEVAAWVRQAPGKGLEWVSAISGPAPKGYYADSVKGRFTISRDNSKNTLYLQMNSLRAEDTAVYYCARLRADLGLYMDLWGRGTLVTVSS
# VL: QSELTQPPTASAAPGQKVTISCSGSSSNIGNHYVSWYQQLPGTAPKLLIYDTTVLSSGIPDRFSGSKSGTSATLGITGLQTGDEADYYCGTWDELTSNLVFGGGTKLTVL
# B3: C0021158 Fab (Fab, V domains shown)
# VH: B2 VH with A55I
# VL: B2 VL with E3V, T9S, A10V, T52N, T53S, V54E, L55R, S56T, S57A, I59V
# What was measured:
# human ARG2 = target: T1, human ARG2; assay: Isothermal titration calorimetry with free ARG2; format: binding; settings: KD (ITC), free ARG2 20 µM monomer, 25°C
# How it was run: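 ITC on a MicroCal VP at 25°C. A 750 µM (0.75 mM) boronic acid arginase-inhibitor ligand was titrated into 20 µM recombinant human ARG2 (monomer concentration). Thermograms were integrated, and isotherms were fitted to a one-site (one-to-one) binding model. Error was taken as a 68.3% confidence interval.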
# [1] = target: T2, ARG2-C0021158 Fab complex; assay: Isothermal titration calorimetry with ARG2-C0021158 Fab complex; format: binding; settings: ARG2 + C0021158 Fab 1:1 mix, 20 µM each
# How it was run: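 ITC on a MicroCal VP at 25°C. Recombinant human ARG2 and test Fab were mixed 1:1 at 20 µM each (ARG2 as monomer) and pre-incubated 1 h at 20°C. Boronic acid arginase-inhibitor ligand at 0.50 mM was then titrated in. Isotherms were fitted to a one-site binding model.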
# mouse cancer models = settings: cited from earlier work
# [2] = tested on: CD3/CD28 co-stimulated T-cells; assay: In vitro T-cell proliferation assay; format: cell-based, human; settings: ARG2 15 µg/ml; BrdU
# How it was run: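 Human PBMCs were isolated from leukocyte cones by Ficoll gradient, and T cells were enriched by negative selection. 40000 cells/well in RPMI 1640 with 5% human serum albumin were activated with CD3/CD28 (1:40) for 45 min at 37°C, 5% CO2. Antibody titrations in TBS/NaCl were added for 30 min, then recombinant human trimeric ARG2 (15 µg/ml final). Incubation lasted 96 h total, with BrdU added at 78 h and read by ELISA. Data were expressed as % of control, with EC50 from a four-parameter fit.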
# mRCC CL-19 cell line = settings: high expressing ARG2 mRCC CL-19 cell line; cited from earlier work
# crystal structure = target: the molecule itself; assay: crystal structure
# [3] = target: biotinylated recombinant human ARG2 trimer (human, UniProt P78540, biotin (site not stated))
# [4] = target: recombinant human Arginase 2 (ARG2) trimer, residues 23-354, C-terminal His6-tag (human, UniProt P78540); assay: crystal structure
molecule,measurement,setting,value
"Cl.N[C@@H](CSCCB(O)O)C(=O)O [BEC, S-(2-Boronoethyl)-L-cysteine hydrochloride]",Kd,human ARG2,~7 µM
same,binding to C0021158-bound ARG2 (ITC),[1],no interaction
C[C@H](N)C(=O)N1C[C@H](CCCB(O)O)[C@](N)(C(=O)O)C1 [CB-1158],tumor growth,mouse cancer models; mouse cancer models,reduces tumor growth
"NC(=NCCC[C@H](N)C(=O)O)NO [NHLA, N^G-hydroxy-L-arginine]",restoration of ARG2-inhibited T-cell proliferation,[2],partially restore
"N=C(NO)NCC[C@H](N)C(=O)O [nor-NOHA, N^ω-hydroxy-nor-L-arginine]",anti-tumor effect in vivo,mouse cancer models; in vivo mouse models,anti-tumor effects
same,cell growth,mRCC CL-19 cell line,significantly suppressed cell growth
B1,stoichiometry N,crystal structure,3
B2,Kd,[3],0.000173 µM
B3,stoichiometry N,[4],3 Fab per ARG2 trimer
